# Experimental data gathered from unrelated publications.
# Target: Calcium/calmodulin-dependent protein kinase type IV (CAMK4, Homo sapiens, UniProt Q16566)
# One construct used (Q16566 1-473): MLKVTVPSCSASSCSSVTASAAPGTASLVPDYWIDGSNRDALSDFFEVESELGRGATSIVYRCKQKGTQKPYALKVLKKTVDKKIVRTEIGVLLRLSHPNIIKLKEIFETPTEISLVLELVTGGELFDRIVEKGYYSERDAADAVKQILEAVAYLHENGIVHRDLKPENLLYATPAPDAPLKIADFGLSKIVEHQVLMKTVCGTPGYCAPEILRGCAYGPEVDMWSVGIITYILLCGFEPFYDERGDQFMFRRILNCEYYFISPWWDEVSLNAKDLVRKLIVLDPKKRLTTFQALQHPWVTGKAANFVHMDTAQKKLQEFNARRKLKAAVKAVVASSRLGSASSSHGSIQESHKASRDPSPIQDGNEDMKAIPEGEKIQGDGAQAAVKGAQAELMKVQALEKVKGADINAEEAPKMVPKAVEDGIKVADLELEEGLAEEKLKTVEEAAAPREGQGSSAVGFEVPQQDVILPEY
Compound,read-out,method,tested at,remaining binding
O=C(Nc1c[nH]nc1C(=O)NC1CCNCC1)c1cc(F)cc(F)c1,binding,competition with immobilised ligand,1 µM,100%
CC1=C(C#N)[C@@H](c2ccc3[nH]nc(C)c3c2)C(C#N)=C(c2ccc(Cl)cc2)N1,cell-free assay,competition with immobilised ligand,1 µM,31.8%
COc1cnc(Nc2cccc(S(N)(=O)=O)c2)nc1N1CCN(c2ccccc2)C(=O)C1,binding,competition with immobilised ligand,1 µM,100%
Cc1cnc(Nc2ccc(C(=O)N3CCC(N4CCCC4)CC3)cc2)nc1-c1cc2ccccc2s1,binding,competition with immobilised ligand,1 µM,100%
F[C@@H]1CCN(c2nccc(-c3cnn4ncccc34)n2)C1,binding,,1 µM,79%
C[C@@H](c1ccc(-n2cnc3c(N)ncnc32)cc1)N1CCc2nn(C)c(Cc3ccccc3)c2C1=O,binding,competition with immobilised ligand,0.1 µM,100%
O=C(NCCCN1CCOCC1)c1ccc(Nc2nccc(-c3cc4ccccc4s3)n2)cc1,binding,competition with immobilised ligand,1 µM,100%
c1cncc(-c2cccc(Nc3nccc(NC4CCCCC4)n3)c2)c1,binding,competition with immobilised ligand,10 µM,100%
CN(CCCC(F)(F)F)c1nccc(-c2cnn3ncccc23)n1,binding,,1 µM,64%
C[C@H](NC(=O)c1cnc2n1[C@](C)(Cc1ccc(C#N)cc1)C(=O)N2c1cc(Cl)c(F)c(Cl)c1)C(=O)NC1(c2ccccn2)CC1,cell-free assay,competition with immobilised ligand,1 µM,100%
N[C@H]1CCN(c2nccc(-c3cnn4ncccc34)n2)C1,binding,,1 µM,100%
CNC(=O)[C@@H]1CC[C@@H](n2c(-c3ccc4cnccc4c3)nc3ccc(C(=O)NCc4cccc(C(N)=O)c4)cc32)C1,binding,competition with immobilised ligand,1 µM,100%
CN(C)c1nccc(-c2cnn3ncccc23)n1,binding,,1 µM,100%
O=C(NCCCN1CCOCC1)c1ccc(Nc2ncc(Cl)c(-c3ccc(Cl)s3)n2)cc1,binding,competition with immobilised ligand,1 µM,100%
CC(C)(O)c1cncc(-c2nc3ccc(F)cc3n2C2CC2)c1,cell-free assay,competition with immobilised ligand,1 µM,100%
CN(C)c1nccc(-c2cnc3ncccn23)n1,binding,,1 µM,100%
Cn1nc(C(F)(F)F)cc1-c1cnc(N2CCc3cc(S(=O)(=O)Nc4c(F)cc(Cl)cc4F)cc(N4CCCC4=O)c32)nc1,cell-free assay,competition with immobilised ligand,1 µM,100%
CN(C)c1ncc(F)c(-c2cnn3ncccc23)n1,binding,,1 µM,100%
C[C@H](c1ccnc(Nc2nc3ccc(-c4cc(N(C)C)ncn4)cc3[nH]2)c1)N1CCN(C(=O)CC(F)(F)F)CC1,cell-free assay,competition with immobilised ligand,0.1 µM,100%
C[C@H]1CCN(c2nccc(-c3cnn4ncccc34)n2)C1,binding,,1 µM,90%
Cc1c(NC(=O)c2cc(C(N)=O)nc3cc(F)ccc23)c(C(F)(F)F)nn1Cc1ccc(C(C)(C)C)cc1,cell-free assay,competition with immobilised ligand,1 µM,90%
COc1ncc2cc3ccccc3nc2c1C#N,cell-free assay,competition with immobilised ligand,5 µM,93%
